Among the data in ChEMBL document CHEMBL4808207, “Macrocyclic Peptides as a Novel Class of NNMT Inhibitors: A SAR Study Aimed at Inhibitory Activity in the Cell” (ACS Med Chem Lett, 2021) are IC50 and CC20 values, retold here.

Data set [1] concerns the target T1, Nicotinamide N-methyltransferase (Mus musculus, UniProt O55239).
T1 sequence (O55239 whole entry): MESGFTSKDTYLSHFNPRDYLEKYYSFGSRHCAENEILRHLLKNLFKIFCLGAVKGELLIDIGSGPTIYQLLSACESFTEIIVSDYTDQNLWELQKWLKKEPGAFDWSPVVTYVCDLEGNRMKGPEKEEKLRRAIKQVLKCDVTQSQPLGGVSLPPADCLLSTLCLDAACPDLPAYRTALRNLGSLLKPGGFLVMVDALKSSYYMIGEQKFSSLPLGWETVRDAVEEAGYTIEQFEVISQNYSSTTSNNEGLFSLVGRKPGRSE
The data set can be described thus: Inhibition of mouse recombinant NNMT using nicotinamide and SAM as substrate assessed as reduction in 1-methyl-nicotinamide formation incubated for 2 hrs by RapidFire Mass spectroscopy.

The subject of a further data set is HEK293. The data set can be described thus: Cytotoxicity against human HEK293 cells overexpressing human NNMT assessed as reduction in ATP level measured after 24 hrs by CellTiter-glo luminescence assay. Format: cell-based. The conditions noted are these: hek293, 24 h. The procedure, abridged: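 Reported value is the peptide concentration giving a 20% decline in cellular ATP in NNMT-overexpressing HEK293 cells, with peptides tested up to 100 μM.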
In general terms: ATP-based viability assays read luminescence as a measure of living cells.

The target of data set [2] is T2, Nicotinamide N-methyltransferase (Homo sapiens, UniProt P40261).
T2 sequence (P40261 whole entry): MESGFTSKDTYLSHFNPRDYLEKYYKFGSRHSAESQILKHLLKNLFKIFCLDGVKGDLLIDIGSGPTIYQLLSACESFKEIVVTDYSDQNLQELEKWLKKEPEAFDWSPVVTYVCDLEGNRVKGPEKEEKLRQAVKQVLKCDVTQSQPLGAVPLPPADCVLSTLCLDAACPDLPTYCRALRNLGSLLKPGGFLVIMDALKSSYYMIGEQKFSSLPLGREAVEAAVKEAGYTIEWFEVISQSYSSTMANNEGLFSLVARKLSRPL
Kind of data set: Inhibition of human recombinant NNMT using nicotinamide and SAM as substrate assessed as reduction in 1-methyl-nicotinamide formation incubated for 22 to 24 hrs by RapidFire Mass spectroscopy.

Data set [3] concerns the target T1, Nicotinamide N-methyltransferase. Kind of data set: Inhibition of mouse recombinant NNMT using nicotinamide and SAM as substrate assessed as reduction in 1-methyl-nicotinamide formation incubated for 22 to 24 hrs by RapidFire Mass spectroscopy.

Numbered stars: 1 amine (or outer) side, 2 acyl side, 3 side chain; on linkers, the order of the positions; unused ones are H or OH. Bridge positions count the residues as written; N and C are the ends. Square brackets hold non-standard residues; d marks the D form. Peptide text beside a SMILES is read from it. Bip(4'-CONH2) = NC(=O)c1ccc(-c2ccc(C[C@H](N)C(=O)O)cc2)cc1; Pro(trans-4-Ph) = O=C(O)[C@@H]1C[C@@H](c2ccccc2)CN1; Phe(4-CONH2) = NC(=O)c1ccc(C[C@H](N)C(=O)O)cc1; Pro(4,4-F2) = O=C(O)[C@@H]1CC(F)(F)CN1; NHCH2CH2SCH2CO = O=C(CSCCN[*:1])[*:2]; NMeY = CN[C@@H](Cc1ccc(O)cc1)C(=O)O; Lys(Me2) = CN(C)CCCC[C@H](N)C(=O)O; NMeF = CN[C@@H](Cc1ccccc1)C(=O)O; tBuAla = CC(C)(C)C[C@H](N)C(=O)O; 3Pal = N[C@@H](Cc1cccnc1)C(=O)O; Tic = O=C(O)[C@@H]1Cc2ccccc2CN1; Pip = O=C(O)[C@@H]1CCCCN1

As a reminder, the IC50 is the midpoint of a concentration-inhibition curve. Take `CC[C@H](C)[C@@H]1NC(=O)[C@H](CC(C)C)NC(=O)[C@@H]2CCCN2C(=O)[C@H](Cc2ccccc2)NC(=O)CSC[C@@H](C(=O)NCC(N)=O)NC(=O)CNC(=O)[C@H](CCCCN)NC(=O)[C@H](CCCNC(=N)N)NC(=O)[C@@H]2CCCN2C(=O)[C@H](Cc2ccccc2)NC1=O` ({CH2CO}-FPLIFPRKGCG-NH2; thioether N-10): the concentration for half-maximal inhibition (IC50) in data set [1] was 0.243 µM.

Take `CC(C)C[C@@H]1NC(=O)[C@@H]2CCCN2C(=O)[C@H](Cc2ccccc2)NC(=O)CSC[C@@H](C(N)=O)NC(=O)[C@H](Cc2ccc(-c3ccc(C(N)=O)cc3)cc2)NC(=O)[C@@H]2Cc3ccccc3CN2C(=O)[C@@H]2CCCN2C(=O)[C@H](CCCCN)NC1=O` ({CH2CO}-FPLKP[Tic][Bip(4'-CONH2)]C-NH2; thioether N-8): the CC20 in the data set on HEK293 is over 100 µM.

With `CC[C@H](C)[C@@H]1NC(=O)[C@H](CC(C)C)NC(=O)[C@@H]2CCCN2C(=O)[C@H](Cc2ccccc2)NC(=O)CSC[C@@H](C(N)=O)NC(=O)CNC(=O)[C@H](CCCCN)NC(=O)[C@H](CCCNC(=N)N)NC(=O)[C@@H]2CCCN2C(=O)[C@H](Cc2ccccc2)NC1=O` ({CH2CO}-FPLIFPRKGC-NH2; thioether N-10), the IC50 in data set [1] is over 30 µM.

Consider `CN1C(=O)CSC[C@@H](C(N)=O)NC(=O)[C@H](Cc2ccc(C(N)=O)cc2)NC(=O)[C@@H]2Cc3ccccc3CN2C(=O)[C@@H]2CCCN2C(=O)[C@H](Cc2c[nH]cn2)NC(=O)[C@H](Cc2ccc(O)cc2)NC(=O)[C@@H]2CCCN2C(=O)[C@@H]1Cc1ccccc1` ({CH2CO}-[NMeF]PYHP[Tic][Phe(4-CONH2)]C-NH2; thioether N-8), for which the half-maximal inhibitory concentration (IC50) in data set [2] and in data set [3] was over 100 µM throughout.

Turning to `CN(C)CCCC[C@@H]1NC(=O)[C@H](CC(C)(C)C)NC(=O)[C@@H]2C[C@@H](c3ccccc3)CN2C(=O)[C@H](Cc2ccccc2)N(C)C(=O)CSCCNC(=O)[C@H](Cc2ccc(-c3ccc(C(N)=O)cc3)cc2)NC(=O)[C@@H]2Cc3ccccc3CN2C(=O)[C@@H]2CC(F)(F)CN2C1=O` (cyclo([Lys(Me2)][Pro(4,4-F2)][Tic][Bip(4'-CONH2)][NHCH2CH2SCH2CO][NMeF][Pro(trans-4-Ph)][tBuAla])), the IC50 in data set [3] was 0.00062 µM. Besides, the CC20 with HEK293 is over 100 µM.

`CN1C(=O)[C@@H]2CCCN2C(=O)[C@H](Cc2ccccc2)NC(=O)CSC[C@@H](C(N)=O)NC(=O)[C@H](Cc2ccc(C(N)=O)cc2)NC(=O)[C@@H]2Cc3ccccc3CN2C(=O)[C@@H]2CCCN2C(=O)[C@H](CCCNC(=N)N)NC(=O)[C@@H]1Cc1ccc(O)cc1` ({CH2CO}-FP[NMeY]RP[Tic][Phe(4-CONH2)]C-NH2; thioether N-8): the IC50 in data set [2] and in data set [3] was over 30 µM throughout.

In the case of `CN1C(=O)CSCCNC(=O)[C@H](Cc2ccc(-c3ccc(C(N)=O)cc3)cc2)NC(=O)[C@@H]2Cc3ccccc3CN2C(=O)[C@@H]2CC(F)(F)CN2C(=O)[C@@H]2CCCCN2C(=O)[C@H](CC(C)(C)C)NC(=O)[C@@H]2C[C@@H](c3ccccc3)CN2C(=O)[C@@H]1Cc1ccccc1` (cyclo([NMeF][Pro(trans-4-Ph)][tBuAla][Pip][Pro(4,4-F2)][Tic][Bip(4'-CONH2)][NHCH2CH2SCH2CO])), the CC20 in the data set on HEK293 was over 100 µM.

With `N=C(N)NCCC[C@@H]1NC(=O)[C@H](Cc2ccc(O)cc2)NC(=O)[C@@H]2CCCN2C(=O)[C@H](Cc2ccccc2)NC(=O)CSC[C@@H](C(N)=O)NC(=O)[C@H](Cc2ccc(C(N)=O)cc2)NC(=O)[C@@H]2Cc3ccccc3CN2C(=O)[C@@H]2CCCN2C1=O` ({CH2CO}-FPYRP[Tic][Phe(4-CONH2)]C-NH2; thioether N-8), in data set [3], the IC50 came out at 0.025 µM. Also, the CC20 in the data set on HEK293 was over 100 µM.

Take `CN1C(=O)CSC[C@@H](C(N)=O)NC(=O)[C@H](Cc2ccc(C(N)=O)cc2)NC(=O)[C@@H]2Cc3ccccc3CN2C(=O)[C@@H]2CCCN2C(=O)[C@H](Cc2cccnc2)NC(=O)[C@H](Cc2ccc(O)cc2)NC(=O)[C@@H]2CCCN2C(=O)[C@@H]1Cc1ccccc1` ({CH2CO}-[NMeF]PY[3Pal]P[Tic][Phe(4-CONH2)]C-NH2; thioether N-8): the IC50 in data set [2] and in data set [3] was over 100 µM throughout.
